Positions count from the first letter of the chain named.
Columns and labels:
IDE E341A = target: T1, IDE E341A (Homo sapiens, UniProt P14735, E341A); test: Hydrolysis of dual labelled Aβ16–23 by the E341A exosite mutant; assay type: biochemical
T1 sequence (P14735 1-1019 E341A): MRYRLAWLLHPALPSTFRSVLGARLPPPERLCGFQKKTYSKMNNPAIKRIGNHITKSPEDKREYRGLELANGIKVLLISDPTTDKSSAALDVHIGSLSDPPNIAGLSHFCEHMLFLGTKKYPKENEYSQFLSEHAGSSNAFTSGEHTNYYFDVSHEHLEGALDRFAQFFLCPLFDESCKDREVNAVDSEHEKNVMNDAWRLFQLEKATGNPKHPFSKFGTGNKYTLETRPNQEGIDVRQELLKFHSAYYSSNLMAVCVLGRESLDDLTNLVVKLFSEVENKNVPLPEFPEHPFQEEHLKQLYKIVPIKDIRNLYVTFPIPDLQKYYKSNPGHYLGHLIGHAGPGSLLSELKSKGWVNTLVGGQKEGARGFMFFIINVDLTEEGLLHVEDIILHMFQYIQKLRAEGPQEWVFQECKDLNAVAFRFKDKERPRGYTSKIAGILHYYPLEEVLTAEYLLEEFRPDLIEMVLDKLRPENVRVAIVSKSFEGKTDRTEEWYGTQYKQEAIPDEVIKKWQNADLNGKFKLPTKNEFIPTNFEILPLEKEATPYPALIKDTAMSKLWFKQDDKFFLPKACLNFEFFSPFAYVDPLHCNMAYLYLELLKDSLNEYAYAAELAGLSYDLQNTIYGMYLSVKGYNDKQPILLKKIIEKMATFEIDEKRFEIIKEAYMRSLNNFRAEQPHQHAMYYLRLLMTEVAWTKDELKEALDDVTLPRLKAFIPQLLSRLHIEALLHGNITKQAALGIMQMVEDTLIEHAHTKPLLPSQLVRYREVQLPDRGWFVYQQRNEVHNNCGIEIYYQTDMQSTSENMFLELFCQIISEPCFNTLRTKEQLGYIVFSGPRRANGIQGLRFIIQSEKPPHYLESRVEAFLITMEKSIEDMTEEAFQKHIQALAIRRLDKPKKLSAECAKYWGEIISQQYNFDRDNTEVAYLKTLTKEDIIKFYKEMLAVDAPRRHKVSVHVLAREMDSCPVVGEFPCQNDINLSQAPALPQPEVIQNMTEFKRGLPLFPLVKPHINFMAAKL

[1] = target: T2, Human recombinant IDE (IDEwt) (Homo sapiens, UniProt P14735); assay type: biochemical; details: for activity on Aβ16–23 hydrolysis (in words): IDEwt
T2 sequence (P14735 1-1019): T1 sequence (P14735 1-1019 E341A) with A341E

Cell permeability = assay type: in vitro ADME
hIDE = target: T3, hIDE (Homo sapiens, UniProt P14735); test: Hydrolysis of unlabelled native insulin by hIDE; assay type: biochemical; details: at 100µM
T3 sequence (P14735 1-1019): T1 sequence (P14735 1-1019 E341A) with A341E

[2] = Solubility in PBS from a DMSO stock solution; assay type: physicochemical
hepatocytes = test: Repression of PEPCK by insulin on hepatocytes; assay type: cell-based
Cell medium stability = assay type: in vitro ADME
[3] = system: SH-SY5Y neuroblastoma cells (APPswe, APPwt); test: Cellular assay in the amyloid pathway; assay type: cell-based, human
Procedure, shortened: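 SH-SY5Y cells stably expressing human APP751 Swedish or […], grown in DMEM/10% FCS at 37 °C, 5% CO2. Treated 24 h after seeding with vehicle or test compound (10 mM DMSO stock). Medium cleared at 1000 × g and assayed by ELISA: Aβ1–40 diluted 1:10, Aβ1–42 undiluted. Duplicates from three experiments, normalised to untreated cells. RIPA lysates immunoblotted: 12 µg Bis-Tris gel; CTFs 30 µg Tris-Tricine gel.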

β-pancreatic cells = test: Insulin secretion by β-pancreatic cells; assay type: cell-based
[4] = LogD7.4, PBS/octanol partition from a DMSO stock solution; assay type: physicochemical; details: compared with 5
[5] = 0.1 or 10 µM, 24 h and 48 h, APPswe and APPwt SY5Y

Structure (SMILES): COC(=O)[C@H](Cc1c[nH]cn1)NC(=O)CN(CC(=O)O)Cc1ccccc1 [Compound 1, (S)-2-[2-(Benzyl-carboxymethyl-amino)-acetylamino]-3-(1H-imidazol-4-yl)-propionic acid methyl ester]
- behaviour as inhibitor (IDE E341A): full inhibitor

Structure (SMILES): COC(=O)[C@H](Cc1ccccc1)NC(=O)CN(CC(=O)O)Cc1ccccc1 [Compound 6, (S)-2-(2-(Benzyl-carboxymethyl-amino)-acetylamino)-3-phenyl-propionic acid methyl ester]
- activity on Aβ16–23 hydrolysis (in words) [1]: completely abolish activity

Structure (SMILES): CNC(=O)[C@H](Cc1c[nH]cn1)NC(=O)CN(CCCc1ccccc1)CC(=O)O [Compound 5, ((((S)-2-(1H-Imidazol-4-yl)-1-methylcarbamoyl-ethylcarbamoyl)-methyl)-(3-phenylpropyl)-amino)-acetic acid]
- crossing of cell membranes (in words) (Cell permeability): does not cross easily cell membranes

Structure (SMILES): O=C(O)CN(CCN(CC(=O)O)CC(=O)O)CC(=O)O [EDTA, reference compound]
- inhibition by reference inhibitor ([1]; at 2 mM): 100%

Structure (SMILES): COC(=O)[C@H](Cc1c[nH]cn1)NC(=O)CN(CC(=O)O)C(=O)c1ccccc1 [Compound 7, (S)-2-(2-(Benzoyl-carboxymethyl-amino)-acetylamino)-3-(1H-imidazol-4-yl)-propionic acid methyl ester]
- activity on Aβ16–23 hydrolysis (in words) [1]: completely abolish activity

Structure (SMILES): CNC(=O)[C@H](Cc1c[nH]cn1)NC(=O)CN(CCCc1ccccc1)CC(=O)OC [Compound 8, ((((S)-2-(1H-Imidazol-4-yl)-1-methylcarbamoyl-ethyl-carbamoyl)-methyl)-(3-phenylpropyl)-amino)-acetic acid methyl ester]
- residual activation of insulin hydrolysis (hIDE): 50 % of 5 activity
- solubility (in words) [2]: good solubility
- repression of PEPCK by insulin on hepatocytes (hepatocytes): nor modify
- half-life (Cell medium stability): 11.3 h
- effect on APP holoproteins and on CTFs [3]: No effect
- extracellular levels of Aβ1–40 [3, 5]: dose-dependent increase
- extracellular levels of Aβ1–42 [3, 5]: dose-dependent increase
- level of insulin secreted by β-pancreatic cells (β-pancreatic cells): did neither affect
- logD7.4 (in words) [4]: higher

— article PMC4128174 (European journal of medicinal chemistry, 2014)
